According to ChEMBL document CHEMBL1154156, “Natural tanshinone-like heterocyclic-fused ortho-quinones from regioselective Diels-Alder reaction: synthesis and cytotoxicity evaluation” (Eur J Med Chem, 2009):

Experiments:
[1] = Cytotoxicity against human GLC82 cells after 48 hrs by MTT assay; type: functional, cell-based
Outline: (§1)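 Human cells (GLC-82 lung adenocarcinoma; CNE2 nasopharyngeal carcinoma) were seeded at 1×10⁴ per well and incubated overnight. They were then exposed for 48 h to increasing compound concentrations (0–100). MTT (5 mg/mL stock) was added for 4 h at 37 °C, and unconverted MTT was removed before plate-reader absorbance. Runs were in quadruplicate, with viability as % of untreated control. IC50 is the concentration reducing mean viability to 50%.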

[2] = Cytotoxicity against human CNE2 cells after 48 hrs by MTT assay; type: functional, cell-based, CNE-2; outline: as §1
[3] = Homo sapiens, GLC82, 48 h, read-out: IC50
[4] = Homo sapiens, CNE-2, 48 h, read-out: IC50

Row | Structure (SMILES) | IC50 [1, 3] [µM] | IC50 [2, 4] [µM] | IC50 ([1]; glc82) | IC50 ([2]; cne-2)
1 | CC[C@@]1(O)C(=O)OCc2c1cc1n(c2=O)Cc2cc3cc(O)ccc3nc2-1 [HYDROXYCAMPTOTHECIN] | 1.09 | 0.37 |  | 
2 | O=C1C(=O)c2c(-c3ccc(Cl)cc3)coc2-c2cccc(N3C(=O)CCC3=O)c21 | 1.6 | 2 |  | 
3 | CC(=O)Nc1c(C)cc(C)c2c1C(=O)C(=O)c1c(-c3ccc(F)cc3)coc1-2 | 8.9 |  |  | 
4 | CC(=O)Nc1c(C)cc(C)c2c1C(=O)C(=O)c1c(-c3ccccc3)csc1-2 | 5 | 4.1 |  | 
5 | CC(=O)Nc1c(C)cc(C)c2c1C(=O)C(=O)c1c(-c3ccc(C)cc3)coc1-2 | 9.5 | 5.6 |  | 
6 | CC(=O)Nc1c(C)cc(C)c2c1C(=O)C(=O)c1c(-c3ccccc3C)csc1-2 |  | 4.2 |  | 
7 | CC(=O)Nc1c(C)cc(C)c2c1C(=O)C(=O)c1c(-c3ccc(Cl)cc3)coc1-2 | 6 | 9.2 |  | 
8 | Cc1ccc(-c2coc3c2C(=O)C(=O)c2cc(C)cc(C)c2-3)cc1 | 12 | 23.3 |  | 
9 | Cc1cc(C)c2c(c1)C(=O)C(=O)c1c(-c3ccc(Cl)cc3)coc1-2 |  |  | ND(Insoluble) | ND(Insoluble)
10 | Cc1cc(C)c2c(c1)C(=O)C(=O)c1c(-c3ccccc3)coc1-2 | > 25 | > 25 |  | 
11 | Cc1cc(C)c2c(c1)C(=O)C(=O)c1c(-c3ccc(C)c(C)c3)coc1-2 |  |  | ND(Insoluble) | ND(Insoluble)
12 | CC(=O)Nc1c(C)cc(C)c2c1C(=O)C(=O)c1c(-c3ccc(Cl)cc3)csc1-2 | 7.5 | 6.8 |  | 
13 | Cc1cc(C)c2c(c1)C(=O)C(=O)c1cc(C)oc1-2 |  |  | ND(Insoluble) | ND(Insoluble)
14 | Cc1cc(C)c2c(c1)C(=O)C(=O)c1c(-c3ccc(F)cc3)coc1-2 |  |  | ND(Insoluble) | ND(Insoluble)
15 | O=C1C(=O)c2c(-c3ccccc3)csc2-c2ccccc21 | 20.1 |  |  | 
16 | CC(=O)Nc1c(C)cc(C)c2c1C(=O)C(=O)c1c(-c3ccc(F)cc3)csc1-2 | 3.9 | 4.6 |  | 
17 | CC(=O)Nc1c(C)cc(C)c2c1C(=O)C(=O)c1c(-c3ccc(C)c(C)c3)coc1-2 |  |  | ND(Insoluble) | ND(Insoluble)
18 | CC(=O)Nc1c(C)cc(C)c2c1C(=O)C(=O)c1c(-c3ccccc3)coc1-2 | 7.2 | 4.8 |  | 
